This passage reports yeast fitness results from the RNAGym collection of RNA variant scans (doi:10.1126/science.aae0568).

B1: tRNA (parent)
chain: GUUCCGUUGGCGUAAUGGUAACGCGUCUCCCUCCUAAGGAGAAGACUGCGGGUUCGAGUCCCGUACGGAACG

Variants at the floor of the assay were thinned out. Bounds are passed on as bounds.

In the data set the parent is B1. The data set can be described thus: yeast fitness relative to wild type (ratio to wild type); higher = fitter; tRNA-Arg(CCU), competitive growth, 37 C, YPD. In a few lines: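 Amplicons of the tRNA-Arg(CCU) gene were sequenced, 100-nucleotide paired-end, from the start population and from each end population of a pooled yeast competition. The competition, in six parallel replicates, lasted 24 hours in YPD at 37°C. Fitness relative to wild type was calculated from changes in genotype frequencies. Genotypes had to have ≥ 100 starting reads, and estimates < 0.5 were set to 0.5.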
Regarding U3G C22U A57G C60A A65U, the yeast fitness amounted to 0.63.
Then U47G U59A C66A A70C, with at most 0.5; and C4G A40U C66U, with 0.571.
For the variant G23C G67C, the yeast fitness is 0.58.
Then C30A C49U, with 0.898; and U7A A21C U54C, with at most 0.5.
In the case of C34A A42C, the yeast fitness came out at 0.818.
Regarding C5U G6C U19C G25C U28G C62A, the yeast fitness amounted to 0.747.
Under A36G A42U A57U stands at most 0.5; under G10C A43U G48A G51A, at most 0.5.
As for C30A A43C A65G, the yeast fitness is 0.97.
Then C30G U32C G50C U59C, with at most 0.5; and G9C A14U C62G, with at most 0.5.
Under U26G A40G U59G C62A stands at most 0.5; under G12A A14G A20G G63A, at most 0.5; under A14U A43G A57C C60G C61A, at most 0.5.
Under G12A A15G G48A stands 0.763.
Regarding G9A C46U, the yeast fitness worked out at 0.943.
Under G38C G41C G50U A65G stands at most 0.5; under U2G U35A A40U A57U, at most 0.5; under C5A C22U C27G C30G A57U, at most 0.5.
Under C5G A21C C24U C33U stands at most 0.5; under U13G C49U, 0.693; under C11U A45C A70U, 0.582.
Consider A15C A20G A21G A57U, for which the yeast fitness is at most 0.5.
Take U28G A37G G50C: the yeast fitness came to 0.528.
With A20G A57U A65U G68C, the yeast fitness is at most 0.5.
Regarding A14U U35C, the yeast fitness turned out to be 0.601.
With C4U G10A C66U, the yeast fitness is 0.663.
With U19C A36C G41C C66A, the yeast fitness is at most 0.5.
As to U28A A36G, the yeast fitness was 0.73.
As to A20U A36G C55G A65U, the yeast fitness worked out at 0.52.
Regarding C24G C30A, the yeast fitness was found to be 0.777.
For C5A U53C C62U, the yeast fitness is at most 0.5.
G18A G41C: the yeast fitness is 0.658.
As for U8A G12A A14C G67U, the yeast fitness was found to be 0.65.
G17C U32C: the yeast fitness is 0.644.
Then A20U C24U A42U C46A C55U C61G A69C, with 0.59; and U13C C27U A69U, with 0.648; and A21C C55A, with 0.605.
For the variant C11U A14G C24G C27U G41A A42C C66U, the yeast fitness is at most 0.5.
G9A G50C C62G C66U: the yeast fitness was 0.687.
Under U32C C60G C66U A70U stands at most 0.5; under G10U G12A A43C A69G, 0.566.
As to C11U C22G, the yeast fitness turned out to be 0.875.
For U19A A20G C24U A43G G48C, the yeast fitness was at most 0.5.
On to U8A C33A A40C, for which the yeast fitness is at most 0.5.
Then C5G C11U A42G C49U C66U G67A, with at most 0.5.
For the variant G23A C30U U53A, the yeast fitness was at most 0.5.
For the variant A42C G52A, the yeast fitness is 0.676.
With U7A G10A A20C C29A C61U C66U, the yeast fitness is at most 0.5.
Under G10A G52A A69U stands at most 0.5; under C24U U47C C62U, 0.803; under U13G U35C G38A A42U G58C A65U, at most 0.5.
Then U19A C46A A69U, with 0.752; and U26C C33G U54C, with at most 0.5.
Regarding A20U C22U C33U, the yeast fitness was at most 0.5.
Regarding C27A A40C, the yeast fitness worked out at 0.775.
For U53G A57C, the yeast fitness is at most 0.5.
Under C4U U16C C24U stands 0.675.
For A40G C62A A70C, the yeast fitness was determined as 0.595.
Turning to G10C A43G G52C C62U G63A, the yeast fitness stood at 0.531.
For the variant C5A A15C C66U, the yeast fitness was at most 0.5.
Take U2G C5A A36U: the yeast fitness is at most 0.5.
Then U2A G6A C11U C31G G51A G67A, with at most 0.5.
With U16G U26G A36G G67U G68C, the yeast fitness was at most 0.5.
C5U C46G C49G: the yeast fitness came out at 0.527.
Under G23A C61U G67A stands 0.525.
C34U C60G: the yeast fitness turned out to be 0.716.
Regarding A21C U59A, the yeast fitness worked out at 0.791.
As for G6C G17C U32G A40C G67A, the yeast fitness was 0.603.
Regarding A21U C46A C62U C66U, the yeast fitness was at most 0.5.
With U35G G56A, the yeast fitness is 0.599.
In the case of C29U C31G A37C G50A, the yeast fitness is at most 0.5.
Turning to U26A A69C, the yeast fitness is 1.06.
Then C24G C49U, with 0.576; and C5G G9C A20G A21C U59C, with at most 0.5; and A20C C27A C30A C31U G52A, with at most 0.5.
For the variant G12C G48C G52C, the yeast fitness is at most 0.5.
As to U2G C29G C31A G67A, the yeast fitness is at most 0.5.
For A42G G48C, the yeast fitness stood at 0.741.
As for A20C A21U C27G U35G C46A A70C, the yeast fitness is at most 0.5.
Then C5U C31G U32C A37C G50C A69C, with at most 0.5; and A15C U16C A65G, with at most 0.5; and C24G C31G C33A G50C C55G A57U C62U U64C, with at most 0.5.
For the variant C5G A37G G41C, the yeast fitness was at most 0.5.
Take C5U G41A C46A U47C: the yeast fitness stood at 0.568.
With A14G G48C C62U, the yeast fitness was 0.654.
On to U19C G25A A45G C62U, for which the yeast fitness is 0.702.
Then U26A A70C, with 0.928.
For the variant A40C A42U C49G C66G, the yeast fitness was 0.612.
Take G18C C27U C62G G63A C66G A69G: the yeast fitness was at most 0.5.
Under C49U G67A A69U stands at most 0.5.
Turning to C11A A14G C24U G41C C55G, the yeast fitness worked out at 0.581.
Regarding U16A G63C A65G, the yeast fitness is at most 0.5.
Then C4G U7G U59G G63C, with at most 0.5.
Turning to G9A U32G A40C C46G, the yeast fitness is at most 0.5.
Regarding U32C A43U A70U, the yeast fitness came out at 0.735.
Regarding A43C A57U C62G, the yeast fitness stood at 0.571.
Consider U47A G58C, for which the yeast fitness came to 1.06.
For U28A C30G, the yeast fitness came to 0.51.
On to G12C U64C, for which the yeast fitness was determined as 0.916.
Turning to G12C C33G C34U A36C A43G G52C C60U, the yeast fitness was 0.608.
Then G44A A45C C49G A69C, with 0.698; and C5U A20G A37G G67A, with at most 0.5; and C30U A36U, with 0.57.
With A65U G68C, the yeast fitness was 0.625.
G6A C27G A36U C46U G67A: the yeast fitness is at most 0.5.
Then C11A C31U A65U, with at most 0.5.
With C5G C22G, the yeast fitness is 0.652.
In the case of G10C C34G A40G, the yeast fitness was at most 0.5.
Regarding G18A C33U A42G C60G C62G, the yeast fitness is at most 0.5.
Consider C34G G50C G56C, for which the yeast fitness is at most 0.5.
On to C5U G44C, for which the yeast fitness came to 1.01.
On to G6C U47G, for which the yeast fitness came out at 0.588.
Consider C11G U19C C34G C60A G67C, for which the yeast fitness is at most 0.5.
Regarding U54A A65U C66U, the yeast fitness is at most 0.5.
As for C29G C33G G58C C62G, the yeast fitness was at most 0.5.
For the variant U13G C33G A40G C60A, the yeast fitness was at most 0.5.
In the case of G23C C24G C34G C61U, the yeast fitness is at most 0.5.
Then C11G C60G C61U, with 0.555; and C5G A14C A36C A45C G48A, with at most 0.5; and C24U U47C, with 0.997.
In the case of A57U G63A, the yeast fitness stood at 0.681.
For the variant G9A U59A A69G, the yeast fitness was found to be 0.697.
For A21G C27G C29U U35G, the yeast fitness was found to be 0.552.
For the variant A20G C33A A37G C62A, the yeast fitness is at most 0.5.
Consider G25A U47C, for which the yeast fitness was determined as 0.93.
Take C4A U32C A40U: the yeast fitness is 0.517.
Under U2C A20U A45G stands at most 0.5; under A57G C60G, 0.641.
For the variant C4U G67A A69U, the yeast fitness stood at 0.684.
Turning to C30U G63A, the yeast fitness was 0.729.
Under C27U G39C C49U G63C stands at most 0.5; under U3C G10C C27U, at most 0.5.
Then C4U U28A, with 0.749; and A14C A37G C49G, with at most 0.5.
As to G10A C55G C60A C66A A69U, the yeast fitness was at most 0.5.
In the case of G10C C11A, the yeast fitness stood at 0.6.
Consider C31G C60G C62A, for which the yeast fitness was found to be 0.624.
As for G12A A57C A65C A70C, the yeast fitness was at most 0.5.
Take C29A U47C A57C U59A: the yeast fitness is at most 0.5.
For the variant C27G A36U G39C G68C, the yeast fitness was determined as 0.533.
In the case of C5G U59A A65G, the yeast fitness is 0.667.
On to A14U C22A A43G G68C, for which the yeast fitness is at most 0.5.
Under C5G U13A stands 0.906; under C11G G12A C24A C30G C46U C66G, 0.585.
Turning to C4U G10A C24U A69C, the yeast fitness is 0.769.
On to C46U U54C A57G, for which the yeast fitness was 0.622.
Turning to A14U C30U U32C U64G, the yeast fitness is at most 0.5.
Consider U3C C46U U64C, for which the yeast fitness turned out to be 0.802.
Then C11U G44A C61A, with 0.823.
For the variant C11A A15C U54C C66G, the yeast fitness was at most 0.5.
As to C11G A37C, the yeast fitness worked out at 0.606.
Turning to G58U, the yeast fitness turned out to be 1.04.
Regarding C11U A21C, the yeast fitness was 0.714.
As to C5U C11A C24G C27G A36U G38C G67C, the yeast fitness was at most 0.5.
U2C G18A C29A: the yeast fitness was at most 0.5.
In the case of A15U A57C A65G, the yeast fitness was at most 0.5.
With U16A C29G C46U C49U U59G A65U G68A, the yeast fitness is 0.537.
Turning to G38A A40U G58C, the yeast fitness was determined as 0.853.
Turning to C29G A42C G52C U59A, the yeast fitness is at most 0.5.
Then A37G A42C C55G G68C, with at most 0.5.
Take C11G C34A A36U G48A G52C C60A C62U: the yeast fitness is at most 0.5.
As for U2C A36C G39A A57U, the yeast fitness was found to be 0.539.
With C5G C61U, the yeast fitness came to 0.736.
Then C4G C5G A43G, with 0.556.
